Source: PubChem BioAssay (several laboratories)
Only some compounds are listed: those with a hit (about 0.77% of all), similar ones and a draw of the others.
Furin inh: human furin inhibition; purified furin, fluorogenic substrate cleavage; inhibition, % at 20 µM or 30 µM; 220,000 tested, 0.061% active; AID 463115; in the data active = inhibition above about 25%
ABCG2 block: blocks JC-1 efflux by human ABCG2 transporter; Q9UNQ0; IgMXP3 cells, flow cytometry; 190,000 tested, 0.1% active; inhibition, % at 6.6 µM;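 active = inhibition above 80%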
Target sequence (Q9UNQ0 whole entry, looked up): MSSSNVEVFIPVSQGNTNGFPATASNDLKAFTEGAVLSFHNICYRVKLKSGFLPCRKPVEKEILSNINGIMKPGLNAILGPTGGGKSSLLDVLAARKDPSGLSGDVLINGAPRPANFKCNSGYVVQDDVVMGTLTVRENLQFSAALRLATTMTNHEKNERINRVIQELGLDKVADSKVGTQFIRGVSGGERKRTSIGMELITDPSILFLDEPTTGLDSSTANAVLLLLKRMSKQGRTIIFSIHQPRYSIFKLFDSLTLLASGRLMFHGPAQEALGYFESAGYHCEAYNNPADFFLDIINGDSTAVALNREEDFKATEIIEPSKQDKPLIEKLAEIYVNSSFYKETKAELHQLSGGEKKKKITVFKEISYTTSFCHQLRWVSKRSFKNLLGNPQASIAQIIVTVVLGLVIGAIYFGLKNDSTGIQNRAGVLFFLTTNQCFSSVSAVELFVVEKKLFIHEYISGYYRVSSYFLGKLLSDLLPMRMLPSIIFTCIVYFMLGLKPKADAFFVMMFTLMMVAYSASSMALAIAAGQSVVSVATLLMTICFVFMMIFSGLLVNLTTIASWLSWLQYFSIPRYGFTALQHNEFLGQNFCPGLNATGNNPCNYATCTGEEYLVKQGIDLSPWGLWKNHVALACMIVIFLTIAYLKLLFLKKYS
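Test system: IgMXP3 cells (ABCG2) mixed with DDAO far-red-labelled CCRF-Adr cells (ABCB1). Reagent: JC-1 transporter substrate. Compound dosing: single test compound dose, 6.6 µM final. Times: 10 min compound exposure, 25 °C. Detection: flow cytometry of retained JC-1 fluorescence. Read-out basis: efflux inhibition in percent versus controls. Controls: nicardipine and DMSO wells.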
ABCB1 inh: inhibitors of human ABCB1 transporter, ABCG2 counter-screen; P08183; CCRF-Adr cells, JC-1 efflux, flow cytometry; inhibition, % at 6.6 µM; 190,000 tested, 0.067% active; in the data active = inhibition above about 40%;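 note: higher value means more JC-1 retained so stronger ABCB1 efflux block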
PERK inhibitor: inhibitors of human PERK kinase | Q9NZJ5 | CHO PERK-DD fusion, SEAP luminescence translation reporter | inhibition, % at 5.6 µM | 220,000 tested, 0.17% active | AID 1416;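 active = inhibition above the mean inhibition of all tested compounds plus 3 SD, set separately per screening campaign, cut at about 2.9% in these data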;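 note: PERK kinase domain activated by AP20187 dimerizer at 100 nM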
Rad51 HR inh: Rad51 (human) homologous recombination inhibition. Q06609. hRad51 DNA strand exchange, fluorescence dequenching. inhibition, % at 10 µM. 200,000 tested, 0.085% active;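 active = inhibition above 40% at the single screening dose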
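Test system: preformed human Rad51 ssDNA filaments; also added: Donor/quencher-labelled 47-bp dsDNA substrate; doses: 10 µM final, single point; times: 37 °C 15-min filament assembly, 30-min compound preincubation, 15-min exchange; detection: FRET fluorescence dequenching, excitation 485 nm, emission 520 nm; read-out basis: Fluorescence-based percent inhibition, control- and blank-normalised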
Efa HMGR inh: inhibitors of class II HMG-CoA reductase from Enterococcus faecalis. purified E. faecalis HMGR, NADPH absorbance 340 nm kinetic. inhibition, % at 10 µM. 190,000 tested, 0.41% active. AID 1066;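 active = inhibition above a set limit, the median over all tested compounds plus 3 SD, cut at about 9.5% in these data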;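 note: enzyme runs in reverse so mevalonate oxidation gives rising NADPH absorbance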
ABCB1 single pt: inhibits human ABCB1 efflux, confirmed at single point; shares compounds with ABCG2 block; 270 tested, 7% active; CCRF-Adr cells, JC-1 efflux, flow cytometry; inhibition, % at 6.6 µM;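 active = inhibition of pump activity above 50%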
ABCG2 confirm: confirmation of human ABCG2 transporter inhibitors, ABCB1 counter-screen; shares compounds with ABCG2 block; IgMXP3 cells, JC-1 efflux, flow cytometry; inhibition, % at 6.6 µM; 270 tested, 6% active; AID 1453;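 active = inhibition above 50%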
IgMXP3 autofluor: IgMXP3 autofluorescence flag for ABCG2 confirmation. 270 tested, 30% active. IgMXP3 cells, compound autofluorescence 488/530 nm, flow; active compounds read high. fluorescence at 6.6 µM. shares compounds with ABCG2 block;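 active = fluorescence in ABCG2-expressing cells above the plate's control-well mean plus 3 SD, cut at about 15 in these data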
CCRF autofluor: CCRF-Adr autofluorescence flag for ABCB1 confirmation | AID 1483 | shares compounds with ABCG2 block | CCRF-Adr cells, compound autofluorescence 488/530 nm, flow cytometry; active compounds read high | fluorescence at 6.6 µM | 270 tested, 30% active;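 active = fluorescence beyond the plate control mean plus 3 SD, with a fluorescence-to-maximum score over 2, cut at about 25 in these data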
Hits are given with their value; n = inactive; x = no result shown; + = active, no number.

SMILES	Furin inh	ABCG2 block	ABCB1 inh	PERK inhibitor	Rad51 HR inh	Efa HMGR inh	ABCB1 single pt	ABCG2 confirm	IgMXP3 autofluor	CCRF autofluor
O=C(c1ccco1)N1CCN(c2nc(C(F)(F)F)nc3c2nnn3Cc2ccccc2)CC1	n	n	n	n	n	n	n	n	72.9	37
CCOC(=O)c1sc(NN=C(C(=O)OC)C(=O)OC)c(C(=O)OCC)c1C	n	125.8	n	n	n	n	n	n	n	n
CCn1ccnc1CN(C)C(=O)CCc1nnc(CCC2CCCCC2)o1	n	n	n	n	n	n	x	x	x	x
CCOC(=O)c1c(-c2ccccc2)csc1NC(=O)/C(C#N)=C/c1ccc(O)c(OC)c1	n	123	66	n	n	n	n	n	284	264
CC(=O)c1c(C)[nH]c(C(=O)OCC(=O)Nc2cc(Cl)ccc2[N+](=O)[O-])c1C	n	n	n	n	n	n	n	n	n	n
CCCN(CCC)C(=O)/C=C/c1cccc([N+](=O)[O-])c1	n	x	x	n	x	x	x	x	x	x
CCOC(=O)c1c(NC(=O)CC2SC(N)=NC2=O)sc2c1CCCC2 (stereo not given)	n	n	n	n	n	n	x	x	x	x
O=S(=O)(c1ccc2c(c1)nc(COc1ccc(Cl)cc1)n2CC1CCCO1)N1CCOCC1 (stereo not given)	n	n	n	n	n	n	x	x	x	x
CC(C)(C)C(=O)/C=c1\s/c(=C\c2ccc(-c3ccc([N+](=O)[O-])cc3)o2)c(=O)n1CC(=O)NC(N)=O	n	n	n	n	n	n	x	x	x	x
Cc1ccc(-c2c(C(=O)NCc3ccc(F)cc3)oc(=O)c3ccccc23)cc1	n	83	n	n	n	n	n	n	n	n
CC(C)CCc1noc(CN(CC2CCC2)CC2CCCO2)n1 (stereo not given)	n	x	x	n	n	x	x	x	x	x
CC(C)n1c(O)c(N=NC(=O)Cn2ccc(C(F)(F)F)n2)c2ccccc21	n	88.8	n	n	n	n	n	n	n	28
O=c1c2ccccc2oc2ccc(-c3ccc4[nH]ccc4c3)cc12	x	x	x	x	n	x	x	x	x	x
C=CCn1c(CNc2ccc(C)cc2)nnc1SCC(=O)N/N=C/c1ccc(O)cc1	n	n	n	n	n	n	x	x	x	x
Cc1ccc(CN2CCNC(=O)C2CC(=O)NCCCn2ncc3ccccc32)o1 (stereo not given)	n	n	n	n	n	n	x	x	x	x
COc1ccc(C2C3=C(CCCC3=O)Nc3ccc4ncccc4c32)cc1OC (stereo not given)	n	n	63	n	n	n	n	n	n	n
COc1cc(C(=O)N/N=C/c2ccc(OC)c(CN3CCN(c4ccc(F)cc4)CC3)c2)ccc1O	n	n	45	n	x	n	64	n	n	n
O=C(NCCCN1CCCC1=O)c1nnc(Cc2c(F)cccc2Cl)o1	n	n	n	n	n	n	x	x	x	x
CCN1/C(=C/c2ccc3cc(C)cc(C)c3[n+]2CC)Sc2cc(C)ccc21	n	n	n	n	x	n	x	x	x	x
CCNC(=O)Cn1c(=O)c(=O)n(Cc2ccccc2)c2ccc(Cl)cc21	n	95	n	n	n	n	n	n	n	27
CN(C)CCCNC(NC(=O)c1cccs1)C(Cl)(Cl)Cl (stereo not given)	n	n	n	n	n	n	x	x	x	x
O=C(NCc1ccccn1)c1cn(-c2ccccc2)nc1-c1ccc(Cl)cc1	n	83	n	n	n	n	n	n	22	149
COC(=O)N[C@H](CC(C)=O)c1ccccc1	n	n	n	n	n	n	x	x	x	x
O=C1ON=C(c2cccc([N+](=O)[O-])c2)/C1=C/c1ccc(O)cc1	n	n	n	n	n	n	x	x	x	x
O=S(=O)(c1ccc(Br)cc1)N1CCN(c2cc(-c3ccccc3)nc3ncnn23)CC1	n	n	59.9	n	n	n	n	n	n	n
SMILES	Furin inh	ABCG2 block	ABCB1 inh	PERK inhibitor	Rad51 HR inh	Efa HMGR inh	ABCB1 single pt	ABCG2 confirm	IgMXP3 autofluor	CCRF autofluor
Cc1cccc(C2NC(c3cccc(C)c3)C([N+](=O)[O-])C(C)(C)C2[N+](=O)[O-])c1 (stereo not given)	n	n	n	n	n	n	x	x	x	x
CCOc1ccc(OCc2cccc(C(=O)N/N=C/c3cccnc3)c2)cc1	n	87	n	n	n	n	n	n	n	n
CN(C)c1ccc(/C=C2\N=C(c3ccc(Cl)c([N+](=O)[O-])c3)NC2=O)cc1	n	83.4	83.0	n	x	n	n	n	74.7	93.7
CCCCCCc1cc2cc(-c3nnc(-c4ccccc4O)o3)c(=O)oc2cc1O	n	n	48	n	n	n	n	n	116	111
Cc1c(NC(=O)c2ccc(-c3ccc([N+](=O)[O-])cc3Cl)o2)c(=O)n(-c2ccccc2)n1C	n	n	n	n	n	n	x	x	x	x
CCOC(=O)c1cn2nc(-c3ccc(OC)cc3)cc2nc1C1CCN(C(=O)OC(C)(C)C)CC1	n	n	51.1	n	n	n	n	n	n	n
CC(=O)NC(Cc1cccc(C)c1)C(=O)NC1CCN(c2ncccc2[N+](=O)[O-])CC1 (stereo not given)	n	n	n	n	n	n	x	x	x	x
Cc1nc2cc(-c3cccc(F)c3)nn2c(N2CCN(C(=O)c3ccco3)CC2)c1C	n	91	63	n	x	n	52	50	n	n
CN(C(=O)CSc1nnnn1-c1ccccc1)C1CCS(=O)(=O)C1 (stereo not given)	n	n	n	n	n	n	x	x	x	x
Cc1nn(CC(=O)NCc2cc3ccccc3[nH]2)c(C)c1[N+](=O)[O-]	n	n	n	n	n	n	x	x	x	x
CCCCCCc1cc2cc(-c3nnc(-c4ccccc4OC)o3)c(=O)oc2cc1O	n	n	n	n	n	n	x	x	x	x
O=C(N/N=C\c1ccncc1)c1ccccc1O	n	n	n	n	n	n	x	x	x	x
CC(C)CCOc1cccc(OCC(=O)O)c1	n	108	n	n	n	n	n	n	n	n
Cc1ccc(N=Cc2c(O)n(-c3nccs3)c(=O)c3ccccc23)cc1	n	n	41.3	n	n	n	n	n	n	n
CC(OC(=O)c1cc(=O)[nH]c2ccccc12)c1ccccc1 (stereo not given)	n	n	n	n	n	n	x	x	x	x
